Screening results as filed in PubChem.
DNMT1 inh: human DNMT1 methyltransferase inhibitors, primary screen, biochemical, molecular beacon, fluorescence, HinP1I cleavage, uHTS. DNA (cytosine-5)-methyltransferase 1 (Homo sapiens), P26358. inhibition (reported as % activation of signal), % at 10 µM. actives 0.83% (n = 360,000); in the data active = inhibition above about 50%
CFTR F508del cor: F508del CFTR correction, initial screen, CFBE line, single point | activity (quench increase), % at 7.58 µM | AID 720511, 2013 | actives 0.36% (n = 350,000) | CFBE cells, YFP halide quenching; stimulated with forskolin plus potentiator P3; % fluorescence drop versus neutral controls;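 active = mean added fluorescence quench of at least 8% versus neutral control, with both replicates also reaching 8%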;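 note: cells transiently co-express mutant CFTR-F508del with the halide-sensitive YFP; corrector assay measuring rescue of mutant channel to the surface after 24 h compound exposure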
SUMO1-SIM PPI: modulators of SUMO1 protein-protein interactions, primary screen, biochemical, uHTS | inhibition, % at 20 µM | actives 0.33% (n = 360,000) | Small ubiquitin-related modifier 1 (Homo sapiens), P63165 | SUMO1 binding to a labelled peptide, TR-FRET, 1 h; in the data active = inhibition above about 37%
Target sequence (P63165 whole entry, looked up): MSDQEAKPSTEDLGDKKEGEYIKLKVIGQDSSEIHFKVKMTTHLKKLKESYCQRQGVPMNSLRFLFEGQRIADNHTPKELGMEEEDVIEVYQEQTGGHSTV
STEP block: STEP phosphatase inhibitors, primary screen, biochemical, fluorescence intensity, uHTS; recombinant STEP, OMFP fluorogenic substrate; actives 0.25% (n = 360,000); inhibition, % at 20 µM;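 active = inhibition at 20 µM, scaled per plate between control wells, above about 37%, limit read from the data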;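 note: 0% = DMSO with enzyme and substrate and 100% = substrate only without enzyme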
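Assay system: isolated STEP enzyme / Timing: 20 min at room temperature, dark / Doses: 20 µM, 1% DMSO / Technique: fluorescence intensity, excitation 480 nm, emission 540 nm / Reagent: fluorogenic phosphatase substrate OMFP at 25 µM final / Measure: percent inhibition scaled to no-enzyme and uninhibited-enzyme controls, plate-pattern corrected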
LMPTP block: LMPTP phosphatase inhibitors, primary screen, biochemical, fluorescence intensity, uHTS; recombinant LMPTP-A, OMFP fluorogenic substrate; actives 0.22% (n = 360,000); inhibition, % at 20 µM; Low molecular weight phosphotyrosine protein phosphatase (Homo sapiens), P24666;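 active = compounds that cut the enzyme signal by at least half of the control window in the single-dose screen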;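 note: plate controls were DMSO wells with enzyme plus substrate for no effect and substrate without enzyme for full effect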
Target sequence (P24666 whole entry, looked up): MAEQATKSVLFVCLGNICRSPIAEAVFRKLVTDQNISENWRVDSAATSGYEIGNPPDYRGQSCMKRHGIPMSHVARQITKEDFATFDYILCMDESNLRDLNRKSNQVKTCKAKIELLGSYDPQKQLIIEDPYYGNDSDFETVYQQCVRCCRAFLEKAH
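Assay system: LMPTP-A, protein tyrosine phosphatase of low molecular weight / Medium: pH 6.0 Bis-Tris buffer with DTT and Triton X-100 / Schedule: 50 min enzyme reaction at room temperature, protected from light / Measured by: endpoint fluorescence intensity from OMFP dephosphorylation / Read-out basis: % inhibition relative to no-enzyme and uninhibited control wells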
Scp-1 inhibitor: Scp-1 phosphatase inhibitors, primary screen, biochemical, colorimetric, uHTS. AID 493091, 2011. actives 0.88% (n = 340,000). inhibition, % at 20 µM. Recombinant Scp1, phosphopeptide, malachite green phosphate absorbance;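 active = inhibition above about 50% at 20 µM, limit read from the data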;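 note: plate controls were DMSO wells with enzyme for no effect and wells lacking enzyme for full effect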
Target sequence (Q9GZU7 76-261 limits assumed): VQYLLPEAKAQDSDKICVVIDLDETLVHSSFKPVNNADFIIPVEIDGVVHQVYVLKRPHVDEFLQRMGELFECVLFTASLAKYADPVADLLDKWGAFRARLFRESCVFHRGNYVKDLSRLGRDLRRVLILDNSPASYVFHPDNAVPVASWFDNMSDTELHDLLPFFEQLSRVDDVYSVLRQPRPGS
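Material – SCP-1 phosphatase catalytic domain, residues 76-261 · Buffer or medium – Acidic Tris acetate buffer with magnesium and detergent · Also added – Phospho 17-mer peptide substrate · Compound – single 20 µM dose, 1% DMSO · Times – 45 min room-temperature reaction, 5 min colour, 30 min stabiliser · Technique – Phosphate-binding colour reagent, absorbance read at 630 nm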
DNMT1 confirm: DNMT1 methyltransferase inhibitor retest, confirmation, biochemical, molecular beacon, fluorescence, single concentration | shares compounds with DNMT1 inh | DNMT1 molecular beacon HinP1I cleavage | inhibition, % at 10 µM | actives 8% (n = 2,300);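 active = average inhibition of at least 30% in the single-concentration confirmation test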
DNMT1 interf: counter-screen for DNMT1 inhibitors: spectral interference | shares compounds with DNMT1 inh | DNMT1 molecular beacon spectral interference counterscreen, fluorescence 485/520 | activation (fluorescence interference), % at 10 µM | actives 1% (n = 2,300) | AID 602387;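 active = activation of at least 30% at 10 µM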;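 note: DNMT1 catalytic domain with a HinP1I cleavage step and a FAM/dabcyl DNA beacon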
* hit, by the source's call; / = no result given. Rows were chosen to be rich in hits. Some 1.6% of all compounds tested hit in one or more screens of this group.

SMILES	DNMT1 inh	CFTR F508del cor	SUMO1-SIM PPI	STEP block	LMPTP block	Scp-1 inhibitor	DNMT1 confirm	DNMT1 interf
CCc1cc(=O)oc2c3c(cc(OCC(=O)Nc4cccnc4)c12)OC(C)(C)CC3	0	3	6	0	2	7	/	/
O=C(O)COn1c(-c2ccccc2)nc2ccc([N+](=O)[O-])cc21	66*	1	12	17	28	81*	2	-1
C/C=C/C=C/C(=O)N1CC2(CC(c3cccc(NC(=O)CCCCC)c3)=NO2)C[C@H]1C(N)=O (stereo partly drawn)	66*	0	2	-2	0	3	5	1
COc1ccc(NC(=S)N(CCCN2CCN(C)CC2)Cc2cccs2)cc1	2	/	-3	-3	-7	-5	/	/
CN1CCN(C(=O)C[C@H]2C[C@@H]3c4cc(NS(C)(=O)=O)ccc4O[C@@H]3[C@@H](CO)O2)CC1	/	0	/	/	/	/	/	/
O=C(O)Cn1ncc2c1-c1ccoc1CC2	89*	-3	9	-2	-1	5	5	1
CCCCC(CC)C1OCC(C[N+]2(C)CCOCC2)O1 (stereo not drawn)	3	/	0	0	-1	31	/	/
Cc1ccc(S(=O)(=O)Nc2ccc3c(c2)C(=O)N([C@@H](C)CO)C[C@H](C)[C@H](CN(C)Cc2ccncc2)OCCCC[C@@H](C)O3)cc1	/	2	/	/	/	/	/	/
O=c1oc2ccccc2c2[nH]ccc12	1	0	3	-2	1	1	/	/
CCc1nc(Nc2ccc(OC)c(OC)c2)c2nnn(Cc3ccccc3Cl)c2n1	105*	/	0	4	5	9	2	6
COc1ccc(NC(=O)N[C@H]2CC[C@H](CCn3cc(C4(O)CCCC4)nn3)O[C@H]2CO)cc1	/	-2	/	/	/	/	/	/
CCCC(=O)N1CC2(C1)CN(C(=O)C1CCOCC1)[C@@H](CO)c1[nH]c3cc(OC)ccc3c12	/	0	/	/	/	/	/	/
Cc1ccc(-c2cc(-c3ccco3)c(C#N)c(=O)[nH]2)cc1	58*	3	0	4	49*	22	0	-2
C=CCNC(=O)c1cc2c(=O)n3cccc(C)c3nc2s1	5	-2	-27	1	-1	13	/	/
O=C(N/N=C/c1cc(Br)c(Br)o1)c1cccnc1	62*	/	3	2	2	21	3	0
CCN(C(=O)CSc1nncn1-c1ccccc1)c1c(N)n(Cc2ccccc2)c(=O)[nH]c1=O	0	0	-2	-1	-1	-5	/	/
CC1(C(=O)NS(=O)(=O)c2ccc3c(c2)CCO3)CCN1C(=O)COc1ccc(Cl)cc1 (stereo not drawn)	85*	5	2	-2	-3	/	4	6
COc1ccc(COCC23Oc4ccccc4[C@H]([C@H]2CO)n2c(c4c(c(C(C)=O)c2=O)C(=O)N(C)C4=O)N3C)cc1	/	-4	/	/	/	/	/	/
O=C1NC(c2cccs2)Nc2ccccc21 (stereo not drawn)	64*	/	-5	-4	0	-12	2	0
COc1ccc(CN(C)C[C@@H]2OCCCC[C@@H](C)Oc3ccc(NC(=O)C4CCCCC4)cc3C(=O)N([C@@H](C)CO)C[C@@H]2C)cc1	/	-1	/	/	/	/	/	/
O=C(Nc1ccc(N2CCN(c3ccc(C(F)(F)F)cn3)CC2)nc1)c1cccs1	52*	1	10	1	3	-7	3	3
CC(=O)O[C@H]1C(=O)[C@@]2(C)[C@H]([C@H](OC(=O)c3ccccc3)[C@]3(O)C[C@H](OC(=O)[C@H](O)[C@@H](NC(=O)c4ccccc4)c4ccccc4)C(C)=C1C3(C)C)[C@]1(OC(C)=O)CO[C@@H]1C[C@@H]2O	-7	4	0	-1	-1	-4	/	/
CC1=CN2C(=N)/C(=C/c3ccco3)C(=O)N=C2S1	6	/	-17	-4	1	6	/	/
O=C(COc1ccc(/C=N/NC(=O)c2cc3ccccc3o2)cc1Br)Nc1ccccc1	64*	/	-1	64*	29	83*	-3	-9
CCc1cc(=O)oc2cc(C)c(CN3CCCC3)c(O)c12	87*	/	39	3	8	7	4	1
SMILES	DNMT1 inh	CFTR F508del cor	SUMO1-SIM PPI	STEP block	LMPTP block	Scp-1 inhibitor	DNMT1 confirm	DNMT1 interf
Cc1noc(C)c1S(=O)(=O)Nc1ccc2c(c1)C(=O)N([C@@H](C)CO)C[C@@H](C)[C@@H](CN(C)S(=O)(=O)c1c(C)noc1C)O2	/	-1	/	/	/	/	/	/
O=C(Nc1ccc(Cl)cn1)c1cc2c(s1)-c1ccccc1OC2	56*	2	-6	-2	0	-7	0	0
O=C(Nc1ccc(Cl)cc1)N1C[C@H]2[C@@H](c3ccccc31)[C@H](CO)N2C(=O)C1CC1	/	1	/	/	/	/	/	/
CN(C)c1ccc(/C=N/NC(=O)c2cc(=O)[nH]c3ccccc23)cc1	1	-2	-17	0	3	0	/	/
Cc1csc2ncc(C(=O)Nc3cccc(C(F)(F)F)c3)c(=O)n12	68*	-2	-2	-2	1	-10	4	3
COc1ccc(NC(=O)c2noc3c2CCC3)cc1	108*	/	12	7	7	83*	5	0
COc1cccc(-c2cnc3c(c2)C(=O)N([C@H](C)CO)C[C@H](C)[C@H](CN(C)C(=O)Nc2ccc4c(c2)OCO4)O3)c1	/	-4	/	/	/	/	/	/
COc1ccc(NC(=O)C2CCC(CNc3c(N4CCOCC4)c(=O)c3=O)CC2)cc1Cl (stereo not drawn)	2	0	2	0	-1	-4	/	/
Cc1cc(C)c(NC(=O)CSc2nc(COc3ccccc3)nc3ccccc23)c(C)c1	70*	2	-4	1	0	-4	0	-7
Nc1c(N(CCC2=CCCCC2)C(=O)COc2ccc(F)cc2Cl)c(=O)[nH]c(=O)n1Cc1ccccc1	54*	-3	2	3	-2	-10	2	2
Cc1cccc(OCC(=O)N=Nc2c(O)[nH]c3ccc([N+](=O)[O-])cc23)c1	/	0	/	/	/	-6	/	/
COc1ccc(CN(C)C(=O)Cn2ccc(N)nc2=O)cc1OC	89*	-1	-4	1	-1	-4	1	3
